# Laboratory results taken from ChEMBL document CHEMBL4725472, “Synthesis and Evaluation of Ginkgolic Acid Derivatives as SUMOylation Inhibitors” (ACS Med Chem Lett, 2020).
# pIC50: −log10 of the molar value. The source made the active and inactive calls. No cut-off for these calls is given here.
# Columns and labels:
# [1] = target: Small ubiquitin-related modifier 1 (Homo sapiens) (UniProt P63165); experiment: Inhibition of SUMO1 (unknown origin) assessed as reduction in SUMOylated RanGAP1 level at 50 uM incubated for 60 mins by western blot analysis
# Chain of Small ubiquitin-related modifier 1 (Homo sapiens) (P63165 whole entry): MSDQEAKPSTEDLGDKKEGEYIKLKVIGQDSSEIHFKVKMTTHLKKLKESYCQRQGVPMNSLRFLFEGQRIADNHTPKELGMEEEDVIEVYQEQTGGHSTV
# How it was run: (§1)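 Cell-free RanGAP1 SUMOylation reaction; compounds dissolved in the reaction medium at 50 μM for the initial screen, then retested at 5 μM.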
# PC-3 [2] = experiment: Induction of autophagy-mediated apoptosis in human PC3 cells assessed as increase in cleave PARP level at 20 uM measured after 24 hrs by western blot analysis; type: functional, cell-based
# How it was run: (§2)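 PC3 cells treated at 10 or 20 μM; cleaved PARP and LC3II levels assessed by immunoblot as apoptosis and autophagy markers.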
# [3] = target: Small ubiquitin-related modifier 1 (Homo sapiens) (UniProt P63165); experiment: Inhibition of SUMO1 in human PC3 cells assessed as reduction in SUMOylation level at 10 to 20 uM measured after 24 hrs by western blot analysis; type: cell-based; conditions: PC-3, dose microM 10-20, time 24.0 hrs
# [4] = target: Small ubiquitin-related modifier 2 (Homo sapiens) (UniProt P61956); experiment: Inhibition of SUMO2 in human PC3 cells assessed as reduction in SUMOylation level at 10 uM measured after 24 hrs by western blot analysis; type: cell-based; conditions: PC-3
# Chain of Small ubiquitin-related modifier 2 (Homo sapiens) (P61956 whole entry): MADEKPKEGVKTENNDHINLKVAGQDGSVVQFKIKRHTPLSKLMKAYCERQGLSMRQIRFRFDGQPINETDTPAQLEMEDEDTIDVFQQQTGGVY
# PC3 (Homo sapiens) = experiment: Cytotoxicity against human PC3 cells assessed as cell death at 10 to 20 uM incubated for 24 hrs by crystal violet staining based spectrophotometric analysis; conditions: dose microM 10-20, time 24.0 hrs
# PC-3 [5] = experiment: Induction of autophagy in human PC3 cells assessed as increased of LC3-II level at 20 uM incubated for 24 hrs by Western blot analysis; type: functional, cell-based; how it was run: as §2
# PC-3 [6] = experiment: Induction of autophagy in human PC3 cells assessed as increased of LC3-II level at 10 uM incubated for 24 hrs by Western blot analysis; type: functional, cell-based; how it was run: as §2
# PC-3 [7] = experiment: Induction of autophagy-mediated apoptosis in human PC3 cells assessed as increase in cleave PARP level at 10 uM measured after 24 hrs by western blot analysis; type: functional, cell-based; how it was run: as §2
# [8] = target: Small ubiquitin-related modifier 1 (Homo sapiens) (UniProt P63165); experiment: Inhibition of SUMO1 in human MDA-MB-231 cells assessed as reduction in SUMOylation level at 10 uM measured after 24 hrs by western blot analysis; type: cell-based
# MDA-MB-231 = experiment: Cytotoxicity against human MDA-MB-231 cells assessed as reduction in cell viability incubated for 48 hrs by crystal violet staining based spectrophotometric analysis; type: functional; conditions: MDA-MB-231, 48 h
# How it was run: (§3)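 PC3 and MDA-MB-231 cells exposed to compounds for 48 h at 10 or 20 μM; viability compared with nontreated cells (significance P ≤ 0.05); IC50 values determined in both lines; at least three independent experiments, mean ± SEM.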
# PC-3 [9] = experiment: Cytotoxicity against human PC3 cells assessed as reduction in cell viability incubated for 48 hrs by crystal violet staining based spectrophotometric analysis; type: functional; conditions: PC-3, 48 h; how it was run: as §3
# [10] = target: Small ubiquitin-related modifier 1 (Homo sapiens) (UniProt P63165); experiment: Inhibition of SUMO1 (unknown origin) assessed as reduction in SUMOylated RanGAP1 level at 5 uM incubated for 60 mins by western blot analysis; how it was run: as §1
compound,measurement,setting,value
CCCCCCCCCCCc1ccc(O)c(C(=O)O)c1,inhibition,[1],inactive
CCCCCCCCCCCCCc1cccc(O)c1C(=O)O,Activity,PC-3 [2],Active
same,inhibition,[1],Active
same,inhibition,[3],Active
same,inhibition,[4],Active
same,Activity,PC3 (Homo sapiens),Active
same,Activity,PC-3 [5],Active
same,Activity,PC-3 [6],Active
same,Activity,PC-3 [7],Active
same,inhibition,[8],Active
CCCCCCCCCCCc1ccc(C(=O)O)c(O)c1,inhibition,[1],inactive
CCCCCCCCCCCCCCCc1ccc(C(=O)O)c(O)c1,inhibition,[1],inactive
CCCC/C=C/c1cccc(O)c1C(=O)O,inhibition,[1],inactive
CCCCCCCCCCC/C=C/c1cccc(C(=O)O)c1O,inhibition,[1],inactive
CCCCCCCCCCCc1cccc(O)c1C(=O)O,Activity,PC-3 [2],Active
same,inhibition,[1],Active
same,inhibition,[3],Active
same,inhibition,[4],Active
same,Activity,PC3 (Homo sapiens),Active
same,Activity,PC-3 [5],Active
same,Activity,PC-3 [6],Active
same,Activity,PC-3 [7],Active
same,inhibition,[8],Active
CCCCCCCCCCCCC/C=C/c1cccc(C(=O)O)c1O,inhibition,[1],inactive
CCCCCCCCCCCCCCCc1cccc(C(=O)O)c1O,inhibition,[1],inactive
CCCCCCCCCCC/C=C/c1cccc(O)c1C(=O)O,pIC50,MDA-MB-231,5.09
same,Activity,PC-3 [2],Active
same,inhibition,[1],Active
same,inhibition,[3],Active
same,inhibition,[4],Active
same,pIC50,PC-3 [9],4.97
same,Activity,PC3 (Homo sapiens),Active
same,Activity,PC-3 [5],Active
same,Activity,PC-3 [6],Active
same,inhibition,[10],Active
same,Activity,PC-3 [7],Active
same,inhibition,[8],Active
CCCCCCCCCCCCCc1ccc(O)c(C(=O)O)c1,inhibition,[1],inactive
CCCCCCCCCCCCCc1cccc(C(=O)O)c1O,pIC50,MDA-MB-231,4.89
same,Activity,PC-3 [2],Active
same,inhibition,[1],inactive
same,inhibition,[3],inactive
same,pIC50,PC-3 [9],4.83
same,Activity,PC-3 [5],Active
same,Activity,PC-3 [6],inactive
same,Activity,PC-3 [7],inactive
same,inhibition,[8],inactive
CCCCCC/C=C/c1cccc(O)c1C(=O)O,inhibition,[1],inactive
CCCCCCCCC/C=C/c1ccc(O)c(C(=O)O)c1,inhibition,[1],inactive
CCCCCCc1cccc(O)c1C(=O)O,inhibition,[1],inactive
CCCCCCCCCCC/C=C/c1ccc(C(=O)O)c(O)c1,inhibition,[1],inactive
CCCCCCCCC/C=C/c1ccc(C(=O)O)c(O)c1,inhibition,[1],inactive
CCCCCCCCCCCCCCCc1ccc(O)c(C(=O)O)c1,inhibition,[1],inactive
CCCCCCCCCCCCCc1ccc(C(=O)O)c(O)c1,inhibition,[1],inactive
CCCCCCCCc1cccc(O)c1C(=O)O,inhibition,[1],inactive
CCCCCCCCC/C=C/c1cccc(O)c1C(=O)O,Activity,PC-3 [2],Active
same,inhibition,[1],Active
same,inhibition,[3],Active
same,inhibition,[4],Active
same,Activity,PC3 (Homo sapiens),Active
same,Activity,PC-3 [5],Active
same,Activity,PC-3 [6],Active
same,inhibition,[10],Active
same,Activity,PC-3 [7],Active
same,inhibition,[8],Active
CCCCCCCCCCCCCCCc1cccc(O)c1C(=O)O,inhibition,[1],Active
CCCCCCCCCCC/C=C/c1ccc(O)c(C(=O)O)c1,inhibition,[1],inactive
CCCCCCCCCCCCC/C=C/c1ccc(C(=O)O)c(O)c1,inhibition,[1],inactive
CCCCCCCCCCCCC/C=C/c1ccc(O)c(C(=O)O)c1,inhibition,[1],inactive
CCCCCCCCC/C=C/c1cccc(C(=O)O)c1O,inhibition,[1],inactive
CCCCCCCCCCCCC/C=C/c1cccc(O)c1C(=O)O,inhibition,[1],Active
CCCCCCCCCCCc1cccc(C(=O)O)c1O,inhibition,[1],inactive
